# Reference: ChEMBL document CHEMBL4680101, “Discovery and Optimization of Allosteric Inhibitors of Mutant Isocitrate Dehydrogenase 1 (R132H IDH1) Displaying Activity in Human Acute Myeloid Leukemia Cells” (J Med Chem, 2016)
# Values joined by “and” are separate entries in the source; they are usually repeats but may differ in a detail not shown here. Equal entries are not always repeated. Active and inactive are the calls of the source. The calls are words filed in the database; no cut-off is given here.
# What was measured:
# [1] = target: T1, Isocitrate dehydrogenase [NADP] cytoplasmic (Homo sapiens, UniProt O75874, R132H); experiment: Inhibition of IDH1 R132H mutant (unknown origin) using alpha-ketoglutarate and NADPH incubated for 60 mins by fluorescence based assay
# Target sequence in this assay (O75874 2-414 R132H limits assumed): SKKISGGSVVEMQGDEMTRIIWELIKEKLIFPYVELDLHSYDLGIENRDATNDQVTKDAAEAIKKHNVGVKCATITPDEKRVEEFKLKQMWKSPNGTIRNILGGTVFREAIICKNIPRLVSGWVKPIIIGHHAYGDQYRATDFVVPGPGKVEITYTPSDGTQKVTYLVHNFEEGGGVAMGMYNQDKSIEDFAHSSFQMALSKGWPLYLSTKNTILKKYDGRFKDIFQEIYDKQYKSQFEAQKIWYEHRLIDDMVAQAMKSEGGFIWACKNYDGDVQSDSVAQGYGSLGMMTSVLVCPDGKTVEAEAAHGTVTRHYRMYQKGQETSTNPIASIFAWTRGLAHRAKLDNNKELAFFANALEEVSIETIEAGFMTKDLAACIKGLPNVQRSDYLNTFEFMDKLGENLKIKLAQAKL
# [2] = target: T2, Isocitrate dehydrogenase [NADP] cytoplasmic (Homo sapiens, UniProt O75874); experiment: Inhibition of wild type IDH1 (unknown origin) using alpha-ketoglutarate and NADPH incubated for 30 mins by fluorescence based assay
# T2 sequence (O75874 whole entry): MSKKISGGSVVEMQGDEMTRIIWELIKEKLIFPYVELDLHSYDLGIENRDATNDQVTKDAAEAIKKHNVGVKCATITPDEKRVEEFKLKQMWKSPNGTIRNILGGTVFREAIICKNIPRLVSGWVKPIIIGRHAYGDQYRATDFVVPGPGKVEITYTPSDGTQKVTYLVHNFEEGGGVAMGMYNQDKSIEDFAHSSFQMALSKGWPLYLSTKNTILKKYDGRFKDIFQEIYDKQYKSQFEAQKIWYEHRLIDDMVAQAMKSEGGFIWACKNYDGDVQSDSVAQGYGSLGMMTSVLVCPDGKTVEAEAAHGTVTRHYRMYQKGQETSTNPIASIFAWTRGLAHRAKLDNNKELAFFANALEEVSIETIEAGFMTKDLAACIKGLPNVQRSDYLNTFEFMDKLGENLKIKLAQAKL
# [3] = target: T1, Isocitrate dehydrogenase [NADP] cytoplasmic; experiment: Allosteric inhibition of IDH1 R132H mutant (unknown origin) expressed in HEK293T cells assessed as reduction in 2-HG production incubated for 48 hrs by LC-MS/MS analysis; format: cell-based
# Summary of the method: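 HEK293T cells reverse-transfected with pcDNA3.1 IDH1 R132H (Lipofectamine 2000), 6 h at 37 °C in 1% FBS plating medium, then assay medium. Compound added in DMSO (0.15% final), 48 h at 37 °C. Medium 2-HG quantified by HILIC LC-MS/MS with D3-2-HG internal standard, normalised to Hoechst nuclear count. Mean of two biological replicates.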
# Target sequence in this assay (O75874 2-414 R132H limits assumed): as the sequence (O75874 2-414 R132H limits assumed) above
# HeLa = experiment: Cytotoxicity in human HeLa cells; format: cell-based
# Leukemic blast cell [4] = experiment: Induction of myeloid differentiation in human primary AML blast cells from patient with IDH1 R132H mutation assessed as induction of mature cellular morphology at 1 times to 8 times IC50 incubated for 14 days by cytospin based analysis; format: functional, tissue-based; settings: time 14.0 day
# Summary of the method: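 Primary IDH1 R132H AML cells in cytokine-supplemented methylcellulose with compound or DMSO vehicle for 14 days. Cells recovered by dilution in PBS and centrifugation, then examined on cytospin preparations for morphology.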
# [5] = target: T2, Isocitrate dehydrogenase [NADP] cytoplasmic; experiment: Inhibition of wild type IDH1 (unknown origin) using isocitrate and NADP incubated for 30 mins by fluorescence based assay
# [6] = Effect on cell differentiation in human THP-1 cells; format: ADME, cell-based
# THP-1 = experiment: Effect on cell proliferation in human THP-1 cells; format: ADME, cell-based
# [7] = target: 11-beta-hydroxysteroid dehydrogenase 1 (Homo sapiens, UniProt P28845); experiment: Inhibition of active recombinant human N-terminal His-tagged 11-betaHSD1 expressed in Escherichia coli using cortisone, NADPH and glucose-6-phosphate incubated for 2 hrs by glucose-6-phosphate dehydrogenase based coupled HTRF immuno-competitive assay
# Sequence of 11-beta-hydroxysteroid dehydrogenase 1 (P28845 whole entry): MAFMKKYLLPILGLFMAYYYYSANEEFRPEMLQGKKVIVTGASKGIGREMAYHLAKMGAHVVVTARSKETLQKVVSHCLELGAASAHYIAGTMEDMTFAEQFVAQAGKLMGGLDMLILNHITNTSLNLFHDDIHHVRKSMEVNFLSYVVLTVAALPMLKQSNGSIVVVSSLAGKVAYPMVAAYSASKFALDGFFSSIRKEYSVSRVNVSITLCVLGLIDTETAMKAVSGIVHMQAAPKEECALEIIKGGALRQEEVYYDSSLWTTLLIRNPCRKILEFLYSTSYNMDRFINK
# Summary of the method: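 Coupled HTRF immuno-competitive assay: 11β-HSD1 (1.5 µg/ml) in 100 mM potassium phosphate pH 7.6 with 160 nM cortisone, 1 mM EDTA, 1 mM glucose-6-phosphate and 12.5 µg/ml G6PD, started with 0.1 mM NADPH. Reaction 30 min at 37 °C, stopped with glycyrrhetinic acid in cortisol-d2, then anti-cortisol cryptate for 2 h at room temperature. TR-FRET read-out.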
# Leukemic blast cell [8] = experiment: Induction of myeloid differentiation in human primary AML blast cells from patient with wild type IDH1 assessed as up-regulation of CD15 at 1 times to 8 times IC50 incubated for 14 days by flow cytometry; format: functional, tissue-based; settings: time 14.0 day
# Summary of the method: (§1)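 Primary AML cells (≥80% blasts), 2 x 10^4 per condition in methylcellulose with cytokines (IL-3, IL-6, IL-11, FLT3L, SCF, TPO, G-CSF, EPO). Compound at 1x, 4x, 8x cellular IC50 or DMSO (1:1000), 14 days at 37 °C. Recovered cells stained for CD11b, CD15 and CD117, ≥30 min at 4 °C, read by flow cytometry.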
# Leukemic blast cell [9] = experiment: Induction of myeloid differentiation in human primary AML blast cells from patient with IDH1 R132H mutation assessed as down-regulation of CD117 at 1 times to 8 times IC50 incubated for 14 days by flow cytometry; format: functional, tissue-based; settings: time 14.0 day
# Summary of the method: as §1
# [10] = target: Isocitrate dehydrogenase [NADP] cytoplasmic (Homo sapiens, UniProt O75874, R132C); experiment: Inhibition of IDH1 R132C mutant (unknown origin) using alpha-ketoglutarate and NADPH incubated for 30 mins by fluorescence based assay
# Sequence of Isocitrate dehydrogenase [NADP] cytoplasmic (Homo sapiens, UniProt O75874, R132C) (O75874 2-414 R132C limits assumed): as the sequence (O75874 2-414 R132H limits assumed) above, with H131C counted along it
# Summary of the method: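 IDH1 R132C (100 nM) in 20 mM Tris pH 7.5, 10 mM MgCl2, 150 mM NaCl, 0.03% BSA with 0.5 mM α-ketoglutarate and 50 µM NADPH. Reaction 30 min at 26 °C. NADPH consumption read via diaphorase/resazurin coupling, resorufin fluorescence Ex544/Em590.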
# Leukemic blast cell [11] = experiment: Induction of myeloid differentiation in human primary AML blast cells from patient with IDH1 R132H mutation assessed as increase in clonogenic activity at 1 times to 8 times IC50 incubated for 14 days by cytospin based analysis; format: functional, tissue-based; settings: time 14.0 day
# Summary of the method: (§2)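 Primary AML cells (≥80% blasts) seeded at 2 x 10^4 per condition in cytokine-supplemented methylcellulose with compound or DMSO vehicle (1:1000), 37 °C, 5% CO2. Colonies scored and counted after 14 days, expressed relative to vehicle control. Three independent experiments, mean ± standard error.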
# Leukemic blast cell [12] = experiment: Induction of myeloid differentiation in human primary AML blast cells from patient with wild type IDH1 assessed as down-regulation of CD117 at 1 times to 8 times IC50 incubated for 14 days by flow cytometry; format: functional, tissue-based; settings: time 14.0 day
# Summary of the method: as §1
# [13] = target: Glucose-6-phosphate 1-dehydrogenase (Homo sapiens, UniProt P11413); experiment: Inhibition of wild type G6PD (unknown origin) using glucose-6-phosphate and NADP incubated for 30 mins by fluorescence based assay
# Sequence of Glucose-6-phosphate 1-dehydrogenase (P11413 whole entry): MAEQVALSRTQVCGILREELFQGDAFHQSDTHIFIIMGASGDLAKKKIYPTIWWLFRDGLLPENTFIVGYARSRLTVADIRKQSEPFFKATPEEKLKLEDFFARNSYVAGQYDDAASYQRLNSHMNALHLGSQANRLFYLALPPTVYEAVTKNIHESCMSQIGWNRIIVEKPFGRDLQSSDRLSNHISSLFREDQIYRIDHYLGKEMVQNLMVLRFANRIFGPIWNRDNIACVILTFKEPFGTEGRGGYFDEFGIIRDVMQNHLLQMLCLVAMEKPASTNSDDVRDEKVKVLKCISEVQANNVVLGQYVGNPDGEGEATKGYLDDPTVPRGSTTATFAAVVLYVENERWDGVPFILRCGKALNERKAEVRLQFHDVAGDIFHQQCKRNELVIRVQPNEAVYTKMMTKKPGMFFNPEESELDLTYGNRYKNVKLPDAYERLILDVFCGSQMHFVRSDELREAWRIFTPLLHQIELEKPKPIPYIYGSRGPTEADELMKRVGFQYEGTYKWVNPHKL
# Leukemic blast cell [14] = experiment: Induction of myeloid differentiation in human primary AML blast cells from patient with wild type IDH1 assessed as increase in clonogenic activity at 1 times to 8 times IC50 incubated for 14 days by cytospin based analysis; format: functional, tissue-based; settings: time 14.0 day
# Summary of the method: as §2
# [15] = target: T3, Isocitrate dehydrogenase [NADP], mitochondrial (Homo sapiens, UniProt P48735); experiment: Inhibition of wild type IDH2 (unknown origin) using isocitrate and NADP incubated for 60 mins by fluorescence based assay
# T3 sequence (P48735 whole entry): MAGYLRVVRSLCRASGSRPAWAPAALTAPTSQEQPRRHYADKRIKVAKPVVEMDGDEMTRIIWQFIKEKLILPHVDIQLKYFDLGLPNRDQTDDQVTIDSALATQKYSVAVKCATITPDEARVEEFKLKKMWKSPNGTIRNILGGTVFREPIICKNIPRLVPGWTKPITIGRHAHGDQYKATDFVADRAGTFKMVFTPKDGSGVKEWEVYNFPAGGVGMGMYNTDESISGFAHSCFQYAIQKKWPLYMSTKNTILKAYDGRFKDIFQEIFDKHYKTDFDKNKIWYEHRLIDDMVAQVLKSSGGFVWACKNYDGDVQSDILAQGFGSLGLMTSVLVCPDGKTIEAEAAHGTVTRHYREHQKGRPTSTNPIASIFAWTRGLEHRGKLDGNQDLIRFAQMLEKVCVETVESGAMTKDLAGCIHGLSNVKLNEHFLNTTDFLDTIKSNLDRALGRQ
# [16] = target: T1, Isocitrate dehydrogenase [NADP] cytoplasmic; experiment: (§3) Allosteric inhibition of Myc-tagged IDH1 R132H mutant (unknown origin) expressed in human THP-1 cells assessed as inhibition of 2-HG production incubated for 5 days in presence of doxycycline by LC-MS/MS analysis; format: cell-based
# Summary of the method: (§4)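 THP1 cells carrying doxycycline-inducible Myc-tagged IDH1 R132H (lentiviral, blasticidin-selected) cultured 5 days with doxycycline and compound. 2-HG measured by HILIC LC-MS/MS after solid-phase extraction, D3-2-HG internal standard, against a medium-spiked standard curve. Mean of two biological replicates.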
# Target sequence in this assay (O75874 whole entry R132H): as the sequence (O75874 whole entry) above, with R132H counted along it
# [17] = tested on: Isocitrate dehydrogenase [NADP] cytoplasmic (Homo sapiens), O75874 [R132H]; experiment: as §3; format: cell-based; settings: filed as negative allosteric modulator, time 5.0 day
# Sequence of Isocitrate dehydrogenase [NADP] cytoplasmic (Homo sapiens), O75874 [R132H] (O75874 whole entry R132H): as the sequence (O75874 whole entry) above, with R132H counted along it
# Summary of the method: as §4
# Leukemic blast cell [18] = experiment: Induction of myeloid differentiation in human primary AML blast cells from patient with wild type IDH1 assessed as up-regulation of CD11b at 1 times to 8 times IC50 incubated for 14 days by flow cytometry; format: functional, tissue-based; settings: time 14.0 day
# Summary of the method: as §1
# Leukemic blast cell [19] = experiment: Induction of myeloid differentiation in human primary AML blast cells from patient with IDH1 R132H mutation assessed as up-regulation of CD11b at 1 times to 8 times IC50 incubated for 14 days by flow cytometry; format: functional, tissue-based; settings: time 14.0 day
# Summary of the method: as §1
# [20] = tested on: Isocitrate dehydrogenase [NADP] cytoplasmic (Homo sapiens), O75874 [R132H]; experiment: Allosteric inhibition of Myc-tagged IDH1 R132H mutant (unknown origin) expressed in human THP-1 cells assessed as inhibition of 2-HG production at >=10 uM incubated for 5 days in presence of doxycycline by LC-MS/MS analysis; format: cell-based; settings: filed as negative allosteric modulator, dose microM >=10, time 5.0 day
# Summary of the method: as §4
# Leukemic blast cell [21] = experiment: Induction of myeloid differentiation in human primary AML blast cells from patient with IDH1 R132H mutation assessed as up-regulation of CD15 at 1 times to 8 times IC50 incubated for 14 days by flow cytometry; format: functional, tissue-based; settings: time 14.0 day
# Summary of the method: as §1
smiles,measurement,setting,value
O=C(NC1C2CC3CC1CC(O)(C3)C2)c1ccc(N2C[C@@H]3[C@H](C2)[C@H]3C(=O)O)nc1SC1CCCC1 (stereo partly drawn),IC50,[1],3 µM and 1.6 µM
same,inhibition,[2],inactive
COc1nc(N2CCC[C@@H](CC(=O)O)C2)ccc1C(=O)NC1CCCCC1,IC50,[3],> 30 µM
same,IC50,HeLa,> 30 µM
same,IC50,[1],> 50 µM
CC(C)CCOc1nc(N2C[C@@H]3[C@H](C2)[C@H]3C(=O)O)ccc1C(=O)NC1C2CC3CC1CC(O)(C3)C2 (stereo partly drawn),IC50,[3],2.3 µM
same,IC50,HeLa,> 30 µM
same,IC50,[1],0.27 µM
same,Activity,Leukemic blast cell [4],Active
same,IC50,[5],> 50 µM
same,Activity,[6],Non-Toxic
same,Activity,THP-1,Non-Toxic
same,IC50,[7],0.009 µM
same,Activity,Leukemic blast cell [8],inactive
same,Activity,Leukemic blast cell [9],Active
same,IC50,[10],0.47 µM
same,Activity,Leukemic blast cell [11],Active
same,Activity,Leukemic blast cell [12],inactive
same,IC50,[13],> 50 µM
same,Activity,Leukemic blast cell [14],inactive
same,IC50,[15],> 50 µM
same,IC50,[16],1.9 µM
same,inhibition,[17],Dose-dependent effect
same,Activity,Leukemic blast cell [18],inactive
same,Activity,Leukemic blast cell [19],Active
same,inhibition,[20],100%
same,Activity,Leukemic blast cell [21],Active
O=C(O)C[C@@H]1CCCN(c2ccc(C(=O)NC3CCCCC3)c(OCc3ccccc3F)n2)C1,IC50,[3],16 µM
same,IC50,HeLa,> 30 µM
same,IC50,[1],5.6 µM
CC(C)CCSc1nc(N2C[C@@H]3[C@H](C2)[C@H]3C(=O)O)ccc1C(=O)NC1C2CC3CC1CC(O)(C3)C2 (stereo partly drawn),IC50,[1],1.63 µM and 1.4 µM
same,inhibition,[2],inactive
CC(C)CCOc1nc(N2CCC[C@@H](CC(=O)O)C2)ccc1C(=O)NC1C2CC3CC1CC(O)(C3)C2 (stereo partly drawn),IC50,[3],8.5 µM
same,IC50,HeLa,> 30 µM
same,IC50,[1],1.3 µM
O=C(O)C[C@H]1CCN(c2ccc(C(=O)NC3C4CC5CC3CC(O)(C5)C4)c(SC3CCCCC3)n2)C1 (stereo partly drawn),IC50,[1],2.3 µM and 2.2 µM
same,inhibition,[2],inactive
C[C@@H](Oc1nc(N2CCC[C@@H](CC(=O)O)C2)ccc1C(=O)NC1CCCCC1)c1ccccc1,IC50,[1],5.9 µM
O=C(O)C[C@@H]1CCCN(c2ccc(C(=O)NC3CCCCC3)c(SCc3ccccc3F)n2)C1,IC50,[1],21 µM
CC(C)CCOc1nc(N2C[C@@H]3[C@H](C2)[C@H]3C(=O)O)ccc1NC(=O)C1CCCCC1,IC50,[1],> 50 µM
CC(C)CCSc1nc(N2CCC[C@@H](CC(=O)O)C2)ccc1C(=O)NC1C2CC3CC1CC(O)(C3)C2 (stereo partly drawn),IC50,[1],10.1 µM and 7.6 µM
same,inhibition,[2],inactive
CC(C)=CCOc1nc(N2CCC[C@@H](CC(=O)O)C2)ccc1C(=O)NC1CCCCC1,IC50,[1],14 µM
CC1(C)CC(Oc2nc(N3CCC[C@@H](CC(=O)O)C3)ccc2C(=O)NC2CCCCC2)C1,IC50,[1],7.2 µM
CCCCOc1nc(N2CCC[C@@H](CC(=O)O)C2)ccc1C(=O)NC1CCCCC1,IC50,[1],12 µM
Cc1cc(Cl)ccc1COc1nc(N2CCC[C@@H](CC(=O)O)C2)ccc1C(=O)NC1CCCCC1,IC50,[1],38 µM
O=C(O)C[C@@H]1CCCN(c2ccc(C(=O)NC3CCCCC3)c(OC3CCCCC3)n2)C1,IC50,[1],12 µM
CC(C)CCOc1nc(N2C[C@@H]3[C@H](C2)[C@H]3C(=O)O)ccc1C(=O)NC1CCCCCC1,IC50,[1],3.9 µM
CC(C)CCOc1nc(N2CCC(C(=O)O)CC2)ccc1C(=O)NC1C2CC3CC1CC(O)(C3)C2 (stereo not drawn),IC50,[1],3.4 µM
CC(C)CCOc1nc(N2C[C@@H]3[C@H](C2)[C@H]3C(=O)O)ccc1C(=O)N[C@@H](C)c1ccccc1,IC50,[1],4.4 µM
CC(C)CCOc1nc(N2C[C@@H]3[C@H](C2)[C@H]3C(=O)O)ccc1C(=O)NCc1ccncc1,IC50,[1],6.2 µM
CC(C)CCOc1nc(N2C[C@@H]3[C@H](C2)[C@H]3C(=O)O)ccc1C(=O)Nc1ccc(O)cc1,IC50,[1],5 µM
O=C(O)C[C@@H]1CCCN(c2ccc(C(=O)NC3CCCCC3)c(NC3CCCC3)n2)C1,IC50,[1],> 50 µM
